Experimental data: ChEMBL document CHEMBL4665832, “Benzylidene thiazolidinediones: Synthesis, in vitro investigations of antiproliferative mechanisms and in vivo efficacy determination in combination with Imatinib” (Bioorg Med Chem Lett, 2020)
Values belong to the compound of their own block, whether it stands above or below them. Activity calls are given as the source filed them. No cut-off for these calls is given here.

Columns and labels:
[1] = tested on: K562; assay: Anticancer activity against human K562 cells assessed as cell growth inhibition at 1 uM by MTT assay relative to control; assay type: functional; details: read-out: GI
Method in brief: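 K562 cells given imatinib 1 µM or test compound 1 µM alone, or imatinib 1 µM plus test compound 1 µM. Proliferation read by MTT assay and expressed as % inhibition.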

[2] = tested on: Jurkat; assay: Antiproliferative activity against human Jurkat cells assessed as cell growth inhibition; assay type: functional
Method in brief: (§1)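 Cell lines screened for growth inhibition and GI₅₀ derived. Each value is the mean of 3 independent experiments.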

[3] = Antiproliferative activity against human GURAV cells assessed as cell growth inhibition; assay type: functional; method in brief: as §1
[4] = Cytotoxicity against hepatocytes (unknown origin) assessed as cell growth by MTT assay relative to control; assay type: cell-based, Hepatocyte; design: concentration or dose not given beside the values
[5] = tested on: K562; assay: Antiproliferative activity against human K562 cells assessed as cell growth inhibition; assay type: functional; method in brief: as §1
[6] = tested on: PC-3; assay: Antiproliferative activity against human PC-3 cells assessed as cell growth inhibition; assay type: functional; method in brief: as §1
[7] = tested on: U-937; assay: Antiproliferative activity against human U-937 cells assessed as cell growth inhibition; assay type: functional; method in brief: as §1
[8] = tested on: HL-60; assay: Antiproliferative activity against human HL-60 cells assessed as cell growth inhibition; assay type: functional; method in brief: as §1
[9] = tested on: KB; assay: Antiproliferative activity against human KB cells assessed as cell growth inhibition; assay type: functional; method in brief: as §1
[10] = tested on: MCF7; assay: Antiproliferative activity against human MCF7 cells assessed as cell growth inhibition; assay type: functional; method in brief: as §1
[11] = tested on: MOLT-4; assay: Antiproliferative activity against human MOLT-4 cells assessed as cell growth inhibition; assay type: functional; method in brief: as §1
[12] = tested on: HOP-62; assay: Antiproliferative activity against human HOP-62 cells assessed as cell growth inhibition; assay type: functional; method in brief: as §1
[13] = tested on: K562; assay: Potentiation of imatinib-induced antitumor activity against human K562 cells xenografted in mouse assessed as reduction in tumor volume at 100 mg/kg, ip administered for 30 days co-treated with imatinib at 100 mg/kg and measured every day for 30 days; assay type: functional, organism-based; details: time 30.0 day
Method in brief: (§2)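 Mice implanted subcutaneously in the right rear flank with 6 × 10⁶ K562 cells/100 μl in 50% matrigel. Dosed intraperitoneally: compound alone 200 mg/kg, or compound 100 mg/kg plus imatinib 100 mg/kg; controls were imatinib 100 mg/kg and saline. Tumour volume tracked over time, n = 6. Dunnett's test against control.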

[14] = tested on: K562; assay: Cell cycle arrest in human K562 cells assessed as decrease in cells accumulation at G2/M phase measured after 24 to 72 hrs by flow cytometry analysis; assay type: functional, cell-based; details: dose microM 5-20, time hrs 24-72
Method in brief: (§3)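 K562 cells exposed to 5, 10 or 20 µM and sampled at 24, 48 and 72 h. Phase distribution (G0/G1, S, G2/M) measured by flow cytometry. Untreated and DMSO vehicle controls. SEM of n = 3. Two-tailed t-test, P < 0.05.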

[15] = tested on: K562; assay: Cell cycle arrest in human K562 cells assessed as accumulation at G0/G1 phase at 5 uM measured after 24 hrs by flow cytometry analysis; assay type: functional, cell-based
Method in brief: (§4)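 K562 cells exposed to 5 µM for 24 h, then cell-cycle phase distribution measured by flow cytometry. Untreated cells served as negative control and DMSO as vehicle control. SEM of n = 3. Two-tailed Student's t-test, P < 0.05.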

[16] = tested on: K562; assay: Downregulation of cyclin-D1 expression in human K562 cells at 10 to 20 uM measured after 24 hrs by Western blot analysis; assay type: functional, cell-based; details: dose microM 10-20, time 24.0 hrs
Method in brief: (§5)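 K562 cells treated at 10 or 20 µM for 24, 48 or 72 h. PCNA and cyclin D1 detected by Western blot, bands quantified and normalised to actin. Means of three separate experiments, SD, P < 0.05.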

[17] = tested on: K562; assay: Cell cycle arrest in human K562 cells assessed as decrease in cells accumulation at S phase measured after 24 to 72 hrs by flow cytometry analysis; assay type: functional, cell-based; details: dose microM 5-20, time hrs 24-72; method in brief: as §3
[18] = tested on: K562; assay: Downregulation of PCNA expression in human K562 cells at 10 to 20 uM measured after 48 hrs by Western blot analysis; assay type: functional, cell-based; details: dose microM 10-20, time 48.0 hrs; method in brief: as §5
[19] = tested on: K562; assay: Downregulation of cyclin-D1 expression in human K562 cells at 10 to 20 uM measured after 48 to 72 hrs by Western blot analysis; assay type: functional, cell-based; details: dose microM 10-20, time hrs 48-72; method in brief: as §5
[20] = tested on: K562; assay: Cell cycle arrest in human K562 cells assessed as increase in cells accumulation at G0/G1 phase at 5 to 20 uM measured by flow cytometry analysis; assay type: functional, cell-based; details: dose microM 5-20, time hrs 24-72, TDE = time-dependent effect; method in brief: as §3
[21] = tested on: K562; assay: Cell cycle arrest in human K562 cells assessed as decrease in cells accumulation at S phase at 5 to 20 uM measured by flow cytometry analysis; assay type: functional, cell-based; details: dose microM 5-20, time hrs 24-72, TDE = time-dependent effect; method in brief: as §3
[22] = tested on: K562; assay: Downregulation of PCNA expression in human K562 cells at 10 to 20 uM measured after 24 hrs by Western blot analysis; assay type: functional, cell-based; details: dose microM 10-20, time 24.0 hrs; method in brief: as §5
[23] = Acute toxicity in po dosed mouse assessed as maximum tolerated dose; assay type: organism-based; details: in vivo
Method in brief: (§6)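 Healthy mice were given oral doses that increased over the study period. Each higher dose was given only if the previous dose was well tolerated. All animals were monitored for body weight loss, behavioural changes and mortality to set the maximum tolerated dose.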

[24] = tested on: K562; assay: Cell cycle arrest in human K562 cells assessed as increase in cells accumulation at G0/G1 phase measured after 24 to 72 hrs by flow cytometry analysis; assay type: functional, cell-based; details: dose microM 5-20, time hrs 24-72; method in brief: as §3
[25] = tested on: K562; assay: Antitumor activity against human K562 cells xenografted in mouse assessed as reduction in tumor volume at 200 mg/kg, ip administered for 30 days and measured every day for 30 days; assay type: functional, organism-based; details: time 30.0 day; method in brief: as §2
[26] = tested on: K562; assay: Downregulation of PCNA expression in human K562 cells at 20 uM measured after 72 hrs by Western blot analysis; assay type: functional, cell-based; method in brief: as §5
[27] = Acute toxicity in po dosed mouse assessed as body weight loss; assay type: organism-based; details: in vivo; method in brief: as §6
[28] = tested on: K562; assay: Potentiation of imatinib-induced anticancer activity against human K562 cells assessed as cell growth inhibition at 1 uM by MTT assay (reference value: 71%); assay type: functional; details: read-out: GI
[29] = tested on: K562; assay: Cell cycle arrest in human K562 cells assessed as accumulation at S phase at 5 uM measured after 24 hrs by flow cytometry analysis; assay type: functional, cell-based; method in brief: as §4
[30] = tested on: K562; assay: Cell cycle arrest in human K562 cells assessed as accumulation at G2/M phase at 5 uM measured after 24 hrs by flow cytometry analysis; assay type: functional, cell-based; method in brief: as §4
[31] = tested on: K562; assay: Cell cycle arrest in human K562 cells assessed as decrease in cells accumulation at G2/M phase at 5 to 20 uM measured by flow cytometry analysis; assay type: functional, cell-based; details: dose microM 5-20, time hrs 24-72, TDE = time-dependent effect; method in brief: as §3
[32] = Acute toxicity in po dosed mouse assessed as mortality; assay type: organism-based; details: in vivo; method in brief: as §6
[33] = tested on: A549; assay: Antiproliferative activity against human A549 cells assessed as cell growth inhibition; assay type: functional; method in brief: as §1
[34] = tested on: NCI-H226; assay: Antiproliferative activity against human NCI-H226 cells assessed as cell growth inhibition; assay type: functional; method in brief: as §1

Structure (SMILES): Cc1ccc(NC(=O)c2ccc(CN3CCN(C)CC3)cc2)cc1Nc1nccc(-c2cccnc2)n1 [IMATINIB]
- inhibition of growth at 1 µM [1]: 71%

Structure (SMILES): Cc1c(NC(=O)COc2ccc(/C=C3\SC(=O)NC3=O)cc2)c(=O)n(-c2ccccc2)n1C
- viability [4]: > 70%

Structure (SMILES): O=C(COc1ccc(/C=C2\SC(=O)NC2=O)cc1)Nc1ncc([N+](=O)[O-])s1
- viability [4]: > 70%

Structure (SMILES): Cc1cc(NC(=O)COc2ccc(/C=C3\SC(=O)NC3=O)cc2)no1
- viability [4]: > 70%

Structure (SMILES): CCc1ccc(CCOc2ccc(CC3SC(=O)NC3=O)cc2)nc1 (stereo not given) [PIOGLITAZONE]
- GI50 [5]: 40.1 µM

Structure (SMILES): O=C(COc1ccc(/C=C2\SC(=O)NC2=O)cc1)Nc1ccc(F)cc1F
- inhibition of growth at 1 µM [1]: 62%
- GI50 [2]: 34.6 µM
- GI50 [3]: 61.4 µM
- Activity [13]: Active
- viability [4]: > 70%
- Activity [14]: Dose-dependent effect
- Activity [15]: Active
- inhibition [16]: inactive
- Activity [17]: Dose-dependent effect
- inhibition [18]: inactive
- inhibition [19]: Active
- Activity [20]: Tde
- GI50 [5]: 0.9 µM
- Activity [21]: Tde
- inhibition [22]: inactive
- MTD [23]: 2000 mg/kg
- GI50 [6]: > 100 µM
- GI50 [7]: 35.6 µM
- GI50 [8]: 47.8 µM
- GI50 [9]: > 100 µM
- Activity [24]: Dose-dependent effect
- GI50 [10]: 65.8 µM
- Activity [25]: Active
- GI50 [11]: 40.3 µM
- inhibition [26]: Active
- Activity [27]: Non-Toxic
- inhibition of growth at 1 µM [28]: 79%
- Activity [29]: Active
- GI50 [12]: > 100 µM
- Activity [30]: Active
- Activity [31]: Tde
- Activity [32]: Non-Toxic

Structure (SMILES): O=C(COc1ccc(/C=C2\SC(=O)NC2=O)cc1)Nc1cccc([N+](=O)[O-])c1
- GI50 [3]: 71.5 µM
- viability [4]: > 70%
- GI50 [5]: 20.5 µM
- GI50 [6]: > 100 µM
- GI50 [9]: > 100 µM
- GI50 [10]: 58.5 µM
- GI50 [12]: > 100 µM

Now from value to compound, other results behind:

- GI50 [2]: > 100 µM
- GI50 [5]: 7.4 µM
- GI50 [6]: 83.4 µM
- GI50 [7]: 46.3 µM
- GI50 [8]: 52.4 µM
- GI50 [9]: 50.3 µM
- GI50 [10]: 51.1 µM
- GI50 [11]: 42.7 µM
Structure (SMILES): O=C(COc1ccc(/C=C2\SC(=O)NC2=O)cc1)Nc1ccc(Cl)cc1
- GI50 [3]: 35.6 µM
- viability [4]: > 70%
- GI50 [12]: 36.1 µM

- GI50 [2]: 59.9 µM
- GI50 [5]: 9.6 µM
- GI50 [6]: > 100 µM
- GI50 [7]: 63.9 µM
- GI50 [8]: 61.1 µM
- GI50 [9]: > 100 µM
- GI50 [10]: 54.6 µM
- GI50 [11]: 53.5 µM
Structure (SMILES): O=C(COc1ccc(/C=C2\SC(=O)NC2=O)cc1)Nc1ccc(F)cc1
- GI50 [3]: 56.8 µM
- viability [4]: > 70%
- GI50 [12]: 68 µM

- GI50 [5]: 10.7 µM
- GI50 [6]: 58.3 µM
- GI50 [9]: 75 µM
- GI50 [10]: 28.3 µM
Structure (SMILES): Cc1cccc(NC(=O)COc2ccc(/C=C3\SC(=O)NC3=O)cc2)n1
- GI50 [3]: 60.9 µM
- viability [4]: > 70%
- GI50 [12]: 81.4 µM

- GI50 [5]: 23.4 µM
- GI50 [6]: 86.6 µM
- GI50 [9]: 32.1 µM
- GI50 [10]: 55.1 µM
Structure (SMILES): O=C(COc1ccc(/C=C2\SC(=O)NC2=O)cc1)Nc1ccc(Br)cc1
- GI50 [3]: 54.4 µM
- viability [4]: > 70%
- GI50 [12]: 45.4 µM

- GI50 [33]: 46.9 µM
- GI50 [34]: 26.5 µM
Structure (SMILES): O=C(COc1ccc(/C=C2\SC(=O)NC2=O)cc1)Nc1nc2ccccc2s1
- viability [4]: > 70%

- GI50 [5]: 20.7 µM
- GI50 [6]: > 100 µM
- GI50 [9]: > 100 µM
- GI50 [10]: 66.8 µM
Structure (SMILES): Cc1cc(Br)ccc1NC(=O)COc1ccc(/C=C2\SC(=O)NC2=O)cc1
- GI50 [3]: 69.7 µM
- viability [4]: > 70%
- GI50 [12]: > 100 µM
